Results collected from several papers.
Protocols differ between the studies behind these lines.
Effect on: cell growth or viability

| SMILES | cell line | assay | setting | measurement | result |
| --- | --- | --- | --- | --- | --- |
| CCCCCCCCCCOc1cc2c(O)c(C(=O)OCC)cnc2cc1OCC | Huh-7 |  | 72 h | IC50 | > 100 µM |
| CC(C)(C)C(O)C(Oc1ccc(-c2ccccc2)cc1)n1cncn1 (centres unmarked) | Huh-7 | MTT | 24 h | CC50 | > 400 µM |
| CC(C)(CO)C(=O)SCCOP(=O)(NCc1ccccc1)OC[C@H]1O[C@@H](n2cnc3c(=O)[nH]c(N)nc32)[C@](C)(O)[C@@H]1O (mixture of isomers) | Huh-7 |  | replicon | CC50 | > 10 µM |
| O=c1c(O[C@@H]2O[C@H](CO)[C@@H](O)[C@H](O)[C@H]2O)c(-c2ccc(O)cc2)oc2cc(O)cc(O)c12 | HepG2 | WST-1 |  | IC50 | 37.8 µM |
| COC(=O)[C@@H]1[C@@H](c2ccccc2)[C@]2(c3ccc(OC)cc3)Oc3cc(OC)cc(OC)c3[C@@]23N=C(C)N[C@@]13O | HepG2 | MTT | 24 h | CC50 | 0.0658 µM |
| CC(C)[C@H](N)C(=O)N1CCC[C@H]1B(O)O | HEK-293T | ATP luminescence | 60 µM, 5 days | viability | 97% |
| CCC/C=C/C=C/C(=O)O[C@H]1/C(=C/C(=O)OC)C[C@H]2C[C@H]([C@@H](C)O)OC(=O)C[C@H](O)C[C@@H]3C[C@H](OC(C)=O)C(C)(C)[C@](O)(C[C@@H]4C/C(=C/C(=O)OC)C[C@H](/C=C/C(C)(C)[C@]1(O)O2)O4)O3 | BGM | MTS | 5 days | CC50 | ~100 µM |
| CCOC(=O)CCc1ccccc1OP(=O)(OC[C@H]1O[C@@H](n2cnc3c(N)nc(N)nc32)[C@](C)(O)[C@@H]1O)Oc1ccccc1CCC(=O)OCC | Huh-7 |  | replicon | CC50 | > 10 µM |
